Series [1] deals with secreted LasB (Pseudomonas aeruginosa, UniProt Q02RJ6). Put plainly: bacterial P. aeruginosa elastase assays. It counts as cell-based.
For series [2], the system named is P. aeruginosa strain PA14. Put plainly: swarming assay on swarm agar plates. The format is cell-based, Pseudomonas aeruginosa. The note with it: for swarming inhibition: data not shown; for effect on swarming: 25 μM, 16 h at 30 °C, versus DMSO-treated control. In a few lines:
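Test compound was added to the swarm agar at 25 μM, and P. aeruginosa PA14 was grown on these plates for 16 h at 30 °C. Swarm morphology was compared visually with plates containing DMSO as the vehicle control.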

A short description of series [3]: stability studies in bacterial culture medium. The format is physicochemical. The note with it: 48 h period.
Series [4] has as its target LasB (Pseudomonas aeruginosa, UniProt P14756). As to the kind of experiment: LasB fluorescence assay based on a LasB-cleavable FRET peptide substrate. The format is biochemical. Particulars: for less potent than 8a and 8b in the in vitro LasB assay: relative to 8a and 8b; for improvement in potency: relative to fragment hits 3 and 4.

The record followed here is publication PMC3501683 (ACS medicinal chemistry letters, 2012).

Each structure is given as a SMILES string. “Also recorded” adds a separate entry of the source.

Chain of secreted LasB (Q02RJ6 198-498): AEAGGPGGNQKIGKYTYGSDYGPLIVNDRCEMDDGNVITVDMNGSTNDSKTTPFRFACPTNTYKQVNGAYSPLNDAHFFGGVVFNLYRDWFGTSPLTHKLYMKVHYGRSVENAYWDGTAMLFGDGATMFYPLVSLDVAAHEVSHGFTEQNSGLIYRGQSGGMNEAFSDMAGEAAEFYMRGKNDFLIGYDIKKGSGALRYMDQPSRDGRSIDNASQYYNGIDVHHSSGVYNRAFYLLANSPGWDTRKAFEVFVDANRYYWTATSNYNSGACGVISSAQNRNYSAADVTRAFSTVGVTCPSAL
Chain of LasB (P14756 198-498): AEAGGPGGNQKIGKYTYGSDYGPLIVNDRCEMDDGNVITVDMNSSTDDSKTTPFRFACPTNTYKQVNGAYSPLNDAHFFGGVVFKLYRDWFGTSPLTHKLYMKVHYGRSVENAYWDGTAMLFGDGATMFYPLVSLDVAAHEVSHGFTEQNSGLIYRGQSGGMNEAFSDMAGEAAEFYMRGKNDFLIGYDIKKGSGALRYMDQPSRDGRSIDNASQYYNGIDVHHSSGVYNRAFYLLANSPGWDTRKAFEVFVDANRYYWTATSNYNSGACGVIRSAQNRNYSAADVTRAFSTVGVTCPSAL

Regarding `O=C(Cc1cccc(F)c1)NO` [Compound 2], in series [1], the “antagonism in bacterial P. aeruginosa elastase assays (secreted LasB inhibition)” value is “no secreted LasB inhibition; also recorded: no antagonism”. Also, the swarming inhibition entry in series [2] is “no swarming inhibition”. For the same molecule, in series [3], the “stability in bacterial culture medium” value was “hydrolytic instability”. Further, in series [4], the “less potent than 8a and 8b in the in vitro LasB assay” value was ~ 5 fold.
As to `Cc1c(O)c(=S)ccn1Cc1ccc(-c2ccccc2)cc1` [Compound 8b], the effect on swarming result in series [2] is “almost completely abolished swarming”. Moreover, the “stability in bacterial culture medium” value in series [3] is given as “no detectable S-oxidation or decomposition”. In addition, the improvement in potency in series [4] was ~ 30 fold.
For `O=C(Cc1ccccc1)NO` [Compound 1], the “antagonism in bacterial P. aeruginosa elastase assays (secreted LasB inhibition)” value in series [1] is “no secreted LasB inhibition; also recorded: no antagonism”. Further, in series [2], the swarming inhibition result was “no swarming inhibition”. Moreover, the “stability in bacterial culture medium” value in series [3] is listed as “hydrolytic instability”. In addition, the “less potent than 8a and 8b in the in vitro LasB assay” value in series [4] is listed as ~ 5 fold.
Regarding `Cc1c(O)c(=S)ccn1Cc1ccc(-c2ccc(F)c(F)c2)cc1` [Compound 8a], the effect on swarming entry in series [2] is listed as “almost completely abolished swarming”. The “stability in bacterial culture medium” value in series [3] is on record as “no detectable S-oxidation or decomposition”. The improvement in potency in series [4] is given as ~ 30 fold.
